Calls of active or inactive are those of the source. No cut-off for these calls is given here.
Columns and labels:
[1] = biological target: Signal transducer and activator of transcription 3 (Homo sapiens, UniProt P40763); test: Binding affinity to recombinant human His/SUMO-tagged STAT3 (127 to 688 residues) expressed in Escherichia coli Rosetta (DE3) incubated for 1 hr by fluorescence polarization assay
[2] = biological target: T1, Protein cereblon/Signal transducer and activator of transcription 3 (Homo sapiens, UniProt P40763+Q96SW2); test: Protac activity at CRBN/STAT3 in human MOLM16 cells assessed as degradation of STAT3 incubated for 4 hrs by Western blot analysis; type: cell-based
How it was run: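 Molm-16 cells treated 4 h with serially diluted compound. Lysates immunoblotted (SDS–PAGE, PVDF, 5% blocker/TBST, chemiluminescence) for total STAT3 and pSTAT3 Y705. DC50 taken as the concentration reducing total STAT3 by 50%.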

[3] = biological target: T1, Protein cereblon/Signal transducer and activator of transcription 3; test: Protac activity at CRBN/STAT3 in human SUDHL1 cells assessed as degradation of STAT3 incubated for 16 hrs by Western blot analysis; type: cell-based
[4] = biological target: Protein cereblon/Signal transducer and activator of transcription 4 (Homo sapiens) (UniProt Q96SW2+Q14765); test: Protac activity at CRBN/STAT4 in human SUDHL1 cells assessed as degradation of STAT4 at 0.01 to 10 uM incubated for 18 hrs by Western blot analysis; type: cell-based
How it was run: (§1)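 SU-DHL-1 cells treated 18 h with test compound at 0.01–10 μM, or control compounds at 10 μM. Lysates separated by SDS–PAGE, transferred to PVDF, blocked 1 h in 5% blocker/TBST, probed for each STAT protein, and detected by chemiluminescence.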

[5] = biological target: Protein cereblon/Signal transducer and activator of transcription 5A (Homo sapiens) (UniProt P42229+Q96SW2); test: Protac activity at CRBN/STAT5A in human SUDHL1 cells assessed as degradation of STAT5A at 0.01 to 10 uM incubated for 18 hrs by Western blot analysis; type: cell-based; how it was run: as §1
[6] = biological target: Protein cereblon/Signal transducer and activator of transcription 6 (Homo sapiens) (UniProt P42226+Q96SW2); test: Protac activity at CRBN/STAT6 in human SUDHL1 cells assessed as degradation of STAT6 at 0.01 to 10 uM incubated for 18 hrs by Western blot analysis; type: cell-based; how it was run: as §1
Homo sapiens [7] = species on record: Homo sapiens; test: Selectivity index, ratio of protac activity at CRBN/STAT5A in human MOLM16 cells to protac activity at CRBN/STAT3 in human MOLM16 cells; type: cell-based
How it was run: (§2)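 Molm-16 cells treated 4 h with compound at 0.01–10 μM, or controls at 10 μM. Western blot of lysates: SDS–PAGE, PVDF, 1 h block in 5% blocker/TBST, primary and secondary antibodies, chemiluminescent detection. STAT1, -2, -4, -5A/B and -6 levels read against STAT3 to give degradation selectivity.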

Homo sapiens [8] = species on record: Homo sapiens; test: Selectivity index, ratio of protac activity at CRBN/STAT6 in human MOLM16 cells to protac activity at CRBN/STAT3 in human MOLM16 cells; type: cell-based; how it was run: as §2
Homo sapiens [9] = species on record: Homo sapiens; test: Selectivity index, ratio of protac activity at CRBN/STAT1 in human SUDHL1 cells to protac activity at CRBN/STAT3 in human SUDHL1 cells; type: cell-based
How it was run: (§3)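 SU-DHL-1 cells treated 18 h with compound at 0.01–10 μM, or controls at 10 μM. Immunoblotting used SDS–PAGE, PVDF transfer, 1 h block in 5% blocker/TBST, primary and secondary antibodies and chemiluminescence. Levels of other STAT family members compared with STAT3 to express degradation selectivity.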

Homo sapiens [10] = species on record: Homo sapiens; test: Selectivity index, ratio of protac activity at CRBN/STAT4 in human SUDHL1 cells to protac activity at CRBN/STAT3 in human SUDHL1 cells; type: cell-based; how it was run: as §3
Homo sapiens [11] = species on record: Homo sapiens; test: Selectivity index, ratio of protac activity at CRBN/STAT6 in human SUDHL1 cells to protac activity at CRBN/STAT3 in human SUDHL1 cells; type: cell-based; how it was run: as §3
Mus musculus [12] = test: In vivo degradation of STAT3 in CD1 mouse at 25 mg/kg, iv measured upto 48 hrs by Western blot analysis; type: functional, organism-based
How it was run: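 Female CD-1 mice given a single intravenous dose in 10% PEG400 + 90% PBS, or vehicle. Euthanized at set time points. Spleen harvested and lysates immunoblotted for STAT3.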

Mus musculus [13] = test: In vivo degradation of STAT3 in SCID mouse xenografted with MOLM-16 cells at 50 mg/kg, iv measured upto 1 hr by Western blot analysis relative to control; type: functional
How it was run: (§4)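 SCID mice bearing subcutaneous Molm-16 tumors (3 × 10^6 cells in Matrigel; treated at ~150 mm3) given a single intravenous dose in 10% PEG400 + 90% PBS, or vehicle. Tumors harvested at time points. Lysates immunoblotted for total STAT3 and pSTAT3 Y705, compared with vehicle control.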

Mus musculus [14] = test: In vivo degradation of STAT3 in SCID mouse xenografted with MOLM-16 cells at 50 mg/kg, iv measured upto 72 hrs by Western blot analysis relative to control; type: functional; how it was run: as §4
Mus musculus [15] = test: In vivo degradation of phosphorylated STAT3 Y705 in SCID mouse xenografted with MOLM-16 cells at 50 mg/kg, iv measured upto 72 hrs by Western blot analysis relative to control; type: functional; how it was run: as §4
[16] = biological target: T2, Signal transducer and activator of transcription 4 (Homo sapiens, UniProt Q14765); test: Binding affinity to recombinant human His/SUMO-tagged STAT4 (133 to 705 residues) expressed in Escherichia coli Rosetta (DE3) incubated for 1 hr by fluorescence polarization assay
T2 sequence (Q14765 whole entry): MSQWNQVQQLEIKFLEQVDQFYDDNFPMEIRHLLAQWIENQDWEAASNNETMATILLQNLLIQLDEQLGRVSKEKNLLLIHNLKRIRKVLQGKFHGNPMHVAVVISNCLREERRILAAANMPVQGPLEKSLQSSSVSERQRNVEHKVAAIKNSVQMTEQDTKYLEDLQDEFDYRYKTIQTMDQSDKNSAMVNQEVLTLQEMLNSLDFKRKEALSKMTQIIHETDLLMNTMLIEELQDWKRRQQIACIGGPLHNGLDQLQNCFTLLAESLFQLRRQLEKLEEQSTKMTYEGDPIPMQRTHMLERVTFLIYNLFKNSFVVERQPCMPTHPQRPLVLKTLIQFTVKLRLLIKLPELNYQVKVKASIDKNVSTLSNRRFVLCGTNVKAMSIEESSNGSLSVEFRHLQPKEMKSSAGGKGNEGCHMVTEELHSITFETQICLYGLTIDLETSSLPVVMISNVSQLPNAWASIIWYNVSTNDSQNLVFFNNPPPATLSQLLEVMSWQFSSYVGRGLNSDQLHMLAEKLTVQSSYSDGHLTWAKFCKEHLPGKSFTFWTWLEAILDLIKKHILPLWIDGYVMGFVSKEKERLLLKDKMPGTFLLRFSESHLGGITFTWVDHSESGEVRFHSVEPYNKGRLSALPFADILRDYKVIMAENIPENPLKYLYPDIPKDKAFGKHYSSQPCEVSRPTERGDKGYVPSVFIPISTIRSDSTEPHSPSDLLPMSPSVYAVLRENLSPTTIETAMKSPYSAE

T1 sequence (P40763 whole entry): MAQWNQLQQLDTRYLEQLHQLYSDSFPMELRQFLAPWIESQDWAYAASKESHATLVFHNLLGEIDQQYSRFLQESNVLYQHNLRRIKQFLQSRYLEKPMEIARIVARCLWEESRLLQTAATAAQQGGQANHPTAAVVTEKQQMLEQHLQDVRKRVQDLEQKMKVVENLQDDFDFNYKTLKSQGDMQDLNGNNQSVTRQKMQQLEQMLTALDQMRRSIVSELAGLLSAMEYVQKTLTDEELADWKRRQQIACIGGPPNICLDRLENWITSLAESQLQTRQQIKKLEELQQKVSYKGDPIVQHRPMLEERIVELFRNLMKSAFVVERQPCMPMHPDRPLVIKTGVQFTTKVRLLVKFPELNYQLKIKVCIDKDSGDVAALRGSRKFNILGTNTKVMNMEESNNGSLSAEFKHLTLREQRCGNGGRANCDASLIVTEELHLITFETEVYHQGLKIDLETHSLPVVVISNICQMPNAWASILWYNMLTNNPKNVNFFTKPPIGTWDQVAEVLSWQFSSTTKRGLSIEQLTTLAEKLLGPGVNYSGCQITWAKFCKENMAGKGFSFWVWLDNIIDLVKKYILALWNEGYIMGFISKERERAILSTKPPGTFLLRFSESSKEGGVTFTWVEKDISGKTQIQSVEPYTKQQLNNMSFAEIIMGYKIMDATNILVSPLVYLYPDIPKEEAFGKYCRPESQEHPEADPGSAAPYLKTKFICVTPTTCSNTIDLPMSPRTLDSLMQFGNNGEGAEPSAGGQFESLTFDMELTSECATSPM
T1 sequence (Q96SW2 whole entry): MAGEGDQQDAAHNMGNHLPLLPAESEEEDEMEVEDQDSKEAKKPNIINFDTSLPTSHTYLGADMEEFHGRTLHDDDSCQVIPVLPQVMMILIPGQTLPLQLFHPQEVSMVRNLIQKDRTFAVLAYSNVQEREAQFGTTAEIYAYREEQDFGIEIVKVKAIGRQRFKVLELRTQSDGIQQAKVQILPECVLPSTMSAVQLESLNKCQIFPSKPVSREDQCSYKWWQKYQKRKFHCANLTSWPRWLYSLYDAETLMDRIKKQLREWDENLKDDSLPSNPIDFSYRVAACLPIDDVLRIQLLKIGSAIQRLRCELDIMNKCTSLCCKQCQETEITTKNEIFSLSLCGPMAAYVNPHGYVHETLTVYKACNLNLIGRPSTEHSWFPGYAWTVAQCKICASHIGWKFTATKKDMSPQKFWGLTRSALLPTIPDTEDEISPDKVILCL
Protein cereblon/Signal transducer and activator of transcription 6 (Homo sapiens), sequence (P42226 2-847 limits assumed): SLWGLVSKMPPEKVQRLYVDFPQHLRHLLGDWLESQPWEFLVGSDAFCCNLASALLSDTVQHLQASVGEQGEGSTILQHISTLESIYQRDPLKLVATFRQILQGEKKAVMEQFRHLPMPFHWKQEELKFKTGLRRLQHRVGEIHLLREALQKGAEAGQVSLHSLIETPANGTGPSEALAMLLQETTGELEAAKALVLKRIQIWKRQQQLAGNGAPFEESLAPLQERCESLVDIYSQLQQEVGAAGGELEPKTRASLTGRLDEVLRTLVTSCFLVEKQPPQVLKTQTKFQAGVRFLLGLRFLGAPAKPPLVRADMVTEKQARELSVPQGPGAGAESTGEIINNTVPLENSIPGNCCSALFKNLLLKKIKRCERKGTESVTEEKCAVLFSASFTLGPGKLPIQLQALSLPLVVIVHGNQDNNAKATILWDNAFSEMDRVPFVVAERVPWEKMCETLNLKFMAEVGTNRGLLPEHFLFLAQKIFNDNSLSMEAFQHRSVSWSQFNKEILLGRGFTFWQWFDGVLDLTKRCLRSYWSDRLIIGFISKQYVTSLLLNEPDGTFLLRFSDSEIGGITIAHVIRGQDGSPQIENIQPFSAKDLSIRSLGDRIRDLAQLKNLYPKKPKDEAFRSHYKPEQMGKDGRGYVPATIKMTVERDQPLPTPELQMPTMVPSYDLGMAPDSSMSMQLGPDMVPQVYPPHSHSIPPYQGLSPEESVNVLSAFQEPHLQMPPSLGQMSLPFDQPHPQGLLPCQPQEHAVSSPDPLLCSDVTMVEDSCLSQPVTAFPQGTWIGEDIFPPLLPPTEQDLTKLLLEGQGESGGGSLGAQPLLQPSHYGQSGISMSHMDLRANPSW
Protein cereblon/Signal transducer and activator of transcription 6 (Homo sapiens), sequence (Q96SW2 whole entry partner): as the sequence (Q96SW2 whole entry) above
Protein cereblon/Signal transducer and activator of transcription 4 (Homo sapiens), sequence (Q96SW2 whole entry, looked up, one chain of several): as the sequence (Q96SW2 whole entry) above
Signal transducer and activator of transcription 3, sequence (P40763 whole entry, the tested form may be a part): as the sequence (P40763 whole entry) above
Protein cereblon/Signal transducer and activator of transcription 5A (Homo sapiens), sequence (P42229 whole entry, looked up): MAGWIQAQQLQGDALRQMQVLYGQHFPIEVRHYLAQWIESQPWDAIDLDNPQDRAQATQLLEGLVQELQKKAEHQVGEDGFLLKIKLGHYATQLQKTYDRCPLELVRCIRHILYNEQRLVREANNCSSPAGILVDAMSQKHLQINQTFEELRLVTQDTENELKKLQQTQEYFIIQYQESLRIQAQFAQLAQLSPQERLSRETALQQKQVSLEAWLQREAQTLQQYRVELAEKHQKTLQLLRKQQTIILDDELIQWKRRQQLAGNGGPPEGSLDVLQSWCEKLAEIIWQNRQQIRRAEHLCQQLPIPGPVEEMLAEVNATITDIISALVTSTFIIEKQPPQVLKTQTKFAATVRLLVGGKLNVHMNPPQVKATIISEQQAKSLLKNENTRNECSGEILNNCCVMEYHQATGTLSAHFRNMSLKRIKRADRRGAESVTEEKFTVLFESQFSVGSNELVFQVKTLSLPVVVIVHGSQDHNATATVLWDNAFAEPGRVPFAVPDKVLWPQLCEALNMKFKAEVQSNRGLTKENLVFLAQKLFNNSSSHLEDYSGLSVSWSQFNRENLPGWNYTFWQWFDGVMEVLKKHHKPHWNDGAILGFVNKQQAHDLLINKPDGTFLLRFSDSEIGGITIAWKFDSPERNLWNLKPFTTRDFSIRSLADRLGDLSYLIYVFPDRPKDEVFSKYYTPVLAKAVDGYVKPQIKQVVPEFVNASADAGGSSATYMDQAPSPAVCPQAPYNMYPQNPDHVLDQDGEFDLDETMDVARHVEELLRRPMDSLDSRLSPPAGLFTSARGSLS
Protein cereblon/Signal transducer and activator of transcription 5A (Homo sapiens), sequence (Q96SW2 whole entry, looked up): as the sequence (Q96SW2 whole entry) above

Q: Which Kd [1] does the source give for NC(=O)CC[C@H](NC(=O)[C@@H]1CC[C@@H]2CCN(C(=O)CCCCCC#Cc3cccc4c3CN(C3CCC(=O)NC3=O)C4=O)C[C@H](NC(=O)c3cc4cc(C(F)(F)P(=O)(O)O)ccc4[nH]3)C(=O)N21)C(=O)NC(c1ccccc1)c1ccccc1 (stereo partly specified) here?
A: 44 nM

Q: And the DC50 [2]?
A: 60 nM

Q: What about the DC50 [3] of the same molecule?
A: 28 nM

Q: What about the Activity [4] of the same molecule?
A: inactive

Q: And the Activity [5]?
A: inactive

Q: And the Activity [6]?
A: inactive

Q: What about the Ratio (Homo sapiens [7]) of the same molecule?
A: > 100

Q: And the Ratio (Homo sapiens [8])?
A: > 100

Q: And the Ratio (Homo sapiens [9])?
A: > 100

Q: What about the Ratio (Homo sapiens [10]) of the same molecule?
A: > 100

Q: And the Ratio (Homo sapiens [11])?
A: > 100

Q: What about the Activity (Mus musculus [12]) of the same molecule?
A: Active

Q: What about the Activity (Mus musculus [13]) of the same molecule?
A: >95%

Q: And the Activity (Mus musculus [14])?
A: >95%

Q: What about the Activity (Mus musculus [15]) of the same molecule?
A: >90%

Q: And the Kd [16]?
A: 1000 nM

Source: ChEMBL document CHEMBL4354826, “Structure-Based Discovery of SD-36 as a Potent, Selective, and Efficacious PROTAC Degrader of STAT3 Protein” (J Med Chem, 2019)
